# High-throughput results deposited in PubChem by several laboratories.
# Hits are enriched below; roughly 0.74% of the tested compounds scored in any of these assays.
# RGS8-Gao reg: modulates binding of RGS8 to human Galphao | P09471 | multiplexed bead flow cytometry; actives lie on both sides | response (percent of control binding), % at 10 µM | 0.34% of 220,000 active | AID 1423; in the data active means response below about 60% or above about 140%; inactive means in between;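 further: Galphao activated as the GDP aluminium fluoride complex binding bead-coupled RGS8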
# Target sequence (P09471 whole entry, looked up): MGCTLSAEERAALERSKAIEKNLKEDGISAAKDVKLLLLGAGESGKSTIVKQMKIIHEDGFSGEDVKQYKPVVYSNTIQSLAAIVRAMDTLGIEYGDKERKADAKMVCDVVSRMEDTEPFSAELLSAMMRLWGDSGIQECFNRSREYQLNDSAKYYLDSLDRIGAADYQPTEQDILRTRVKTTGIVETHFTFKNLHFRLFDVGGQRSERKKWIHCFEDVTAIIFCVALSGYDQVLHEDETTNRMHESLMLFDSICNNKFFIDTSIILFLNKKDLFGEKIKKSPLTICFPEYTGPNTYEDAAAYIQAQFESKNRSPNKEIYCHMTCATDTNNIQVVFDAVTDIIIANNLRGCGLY
# RGS7-Gao: modulates binding of RGS7 to human Galphao. P09471. Multiplexed bead flow cytometry; actives lie on both sides. binding response (% of control), % at 10 µM. 0.35% of 220,000 active. AID 1439; in the data active means binding response below about 49% or above about 150%; inconclusive means no clear call, values can overlap the other calls; inactive means in between;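 further: fluorescent Galphao held in activated GDP-AlF4 state binding bead-coupled RGS7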
# RGS4-Gao reg: modulates binding of RGS4 to human Galphao; P09471; Multiplexed bead flow cytometry; actives lie on both sides; binding response (% of control), % at 10 µM; 0.33% of 220,000 active; AID 1415; in the data active means binding response below about 49% or above about 150%; inactive means in between;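 further: fluorescent Galphao activated with aluminum fluoride binding bead-coupled RGS4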
# Calb biofilm kill: mixtures killing C. albicans biofilm; C. albicans biofilm persisters + clotrimazole, fluorescence viability; primary screen in compound mixtures of four per well; inhibition, % at 7.6 µM; 0.02% of 120,000 active; AID 1242;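 active means inhibition above 30.3% in the primary screen of four-compound pools, then above 30% when the compound was retested; inconclusive means passed the primary limit but could not be retested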;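 further: compounds exposed to preformed 24 h biofilms for 48 h; 0% = untreated biofilm control and 100% = clotrimazole plus chlorhexidine kill blank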
#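 Probe or stimulus – Clotrimazole 50 µg/mL co-treatment · System – C. albicans biofilms · Schedule – 24 h biofilm formation, then 48 h compound exposure, 37 °C · Evaluation – percent inhibition of biofilm viability · Technique – 2-h Alamar Blue fluorescence, 535/590 nm excitation/emission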
# RGS16-Gao HTS: regulators of human RGS16-Galphao interaction; bead-based flow cytometry RGS16-Galphao binding, fluorescence; actives lie on both sides; O15492+P09471; AID 1441; binding response (% of control), % at 10 µM; 0.38% of 220,000 active;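 further: Galphao activated by GDP with aluminum fluoride before binding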
# Target sequence (O15492 whole entry, looked up): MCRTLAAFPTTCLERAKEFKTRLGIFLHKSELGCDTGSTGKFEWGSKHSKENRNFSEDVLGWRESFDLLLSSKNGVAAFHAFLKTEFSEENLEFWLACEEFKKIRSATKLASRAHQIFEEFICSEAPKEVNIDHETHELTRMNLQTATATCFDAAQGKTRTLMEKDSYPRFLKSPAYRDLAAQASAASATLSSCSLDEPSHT
# Target sequence (P09471 whole entry, looked up): as the sequence (P09471 whole entry, looked up) above
# RGS4-Gao HTS: modulates binding between human RGS4 and Galphao. shares compounds with RGS16-Gao HTS. multiplexed bead flow cytometry, RGS–Galpha-o binding. RGS4–Galpha-o binding response, % at 10 µM. 99% of 1,600 active. AID 1504;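 further: fluorescently labeled Galpha-o bound to GDP with aluminium fluoride binding biotinylated RGS beads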
# Biotin-avidin: counter-screen: compounds disrupting biotin binding to avidin beads. inhibition, % at 10 µM. 1,700 tested, under 10 active. shares compounds with RGS16-Gao HTS. streptavidin beads, fluorescein-biotin binding, flow cytometry;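 active means inhibition above 50%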;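 further: median green fluorescence of gated singlet beads compared with DMSO control wells; 0% = DMSO wells and 100% = complete loss of bead fluorescence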
# RGS8-Gao confirm: RGS8-Galphao interaction regulation, single point confirmation. shares compounds with RGS16-Gao HTS. bead-based flow cytometry RGS8-Galphao binding, fluorescence; actives lie on both sides. binding response (% of control), % at 10 µM. 3% of 1,700 active. AID 1836; in the data active means binding response below about 72% or above about 130%; inactive means in between;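 further: Galphao activated as GDP AlF4 complex before binding bead RGS8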
# RGS7-Gao single: RGS7-Galphao interaction regulation, single point confirmation. shares compounds with RGS16-Gao HTS. bead-based flow cytometry RGS7-Galphao binding; actives lie on both sides. response (percent of control binding), % at 10 µM. 7.8% of 1,700 active; in the data active means response below about 75% or above about 130%; inactive means in between;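 further: fluorescent Galphao activated with GDP and aluminum fluoride binding bead-coupled RGS7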
# RGS16-Gao conf: confirmation of regulators of human RGS16-Galphao interaction | 4% of 1,700 active | shares compounds with RGS16-Gao HTS | AID 1838 | bead-based flow cytometry, RGS16-Galphao binding; actives lie on both sides | response (% of control binding), % at 10 µM; in the data active means response below about 74% or above about 130%; inactive means in between;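 further: Galphao activated as the GDP aluminium fluoride complex binding bead-coupled RGS16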
# RGS4-Gao confirm: confirmation of regulators of human RGS4-Galphao interaction; RGS4-Galphao binding, multiplexed bead flow cytometry; actives lie on both sides; binding response (% of control), % at 10 µM; AID 1840; 4% of 1,700 active; shares compounds with RGS16-Gao HTS; in the data active means binding response below about 74% or above about 130%; inactive means in between
# RGS19-Gao single: confirmation of regulators of human RGS19-Galphao interaction | shares compounds with RGS16-Gao HTS | bead-based flow cytometry RGS19-Galphao binding; actives lie on both sides | response (percent of control binding), % at 10 µM | 5% of 1,700 active | AID 1841; in the data active means response below about 50% or above about 160%; inactive means in between;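 further: 100% = no compound control and 0% = blank background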
# * marks the source's active call; other numbers are inactive results; i = inactive; ? = inconclusive; / = no result given; [ ] = another dose, or the depositor's remark. Unless noted, how the calls were made is not given here.
SMILES,RGS8-Gao reg,RGS7-Gao,RGS4-Gao reg,Calb biofilm kill,RGS16-Gao HTS,Biotin-avidin,RGS8-Gao confirm,RGS7-Gao single,RGS16-Gao conf,RGS4-Gao confirm,RGS19-Gao single,others
CCOC(=O)N1CCN(CC(=O)Nc2c(C(=O)OC)[nH]c3ccccc23)CC1,98,175*[activator],124,/,103,0,106,99,110,107,100,RGS4-Gao HTS=124*
O=C(CSc1nncn1-c1ccccc1)NC1CCCc2ccccc21 (stereo not drawn),69,94,92,-3,23*,-2,101,95,100,99,79,RGS4-Gao HTS=92*
Cc1ccccc1OCCn1cnc2cc([N+](=O)[O-])ccc2c1=O,96,71,96,16,98,/,/,/,/,/,/,
COc1ccc(-c2cc(C(F)(F)F)nc(SCC(=O)NCc3cnn(C)c3C)n2)cc1OC,106,103,103,20,109,/,/,/,/,/,/,
Cc1ccc2c(c1)NC(=O)C(CC(=O)NCc1ccc(F)cc1)O2 (stereo not drawn),102,104,101,/,102,/,/,/,/,/,/,
CC1CC(C)CN(C(=O)/C=C/c2ccc([N+](=O)[O-])s2)C1 (stereo not drawn),14*,15*,18*,10,11*,-2,96,47*,82,58*,81,
CC(NC(=O)C(=O)N/N=C\c1cccc([N+](=O)[O-])c1)c1ccccc1 (stereo not drawn),106,103,104,25,113,/,/,/,/,/,/,
c1cnn(-c2cncc(-n3cccn3)n2)c1,101,98,105,11,102,/,/,/,/,/,/,
COCCCN=Cc1c(C)[nH]n(-c2ccc(Br)cc2Br)c1=O,98,98,99,2,99,/,/,/,/,/,/,
O=C(COC(=O)c1sc2ccccc2c1Cl)NCC1CCCCC1,99,104,100,6,105,/,/,/,/,/,/,
COc1ccc(C(=O)CSc2[nH]c(=O)cc(C(F)(F)F)c2C#N)cc1,102,?,107,22,98,/,/,/,/,/,/,
O=C(Cc1ccc(Cl)cc1)NNC(=S)NC(=O)c1cccnc1,95,93,93,14,95,/,/,/,/,/,/,
O=[N+]([O-])c1cc(C(F)(F)F)c(Cl)cc1N1CCN(CCO)CC1,102,100,103,21,99,/,/,/,/,/,/,
CC(/C=N/n1c(-c2ccco2)n[nH]c1=S)=C\c1ccco1,62,76,73,-2,-3.8*,-1,95,104,92,96,94,RGS4-Gao HTS=73*
COC(C(=O)Nc1ccc(S(=O)(=O)Nc2c(C)cccc2C)cc1)c1ccccc1 (stereo not drawn),100,102,102,3,106,/,/,/,/,/,/,
COC(=O)c1sc(-c2cccs2)cc1N,116,?,173*[activator],12,159,1,100,99,98,101,97,
Cc1onc(-c2c(F)cccc2Cl)c1C(=O)N=C(N)N1CCCC1,100,?,102,11,99,/,/,/,/,/,/,
O=C(Cn1c2ccccc2c(=O)c2ccccc21)N/N=C/c1cc([N+](=O)[O-])ccc1N1CCCCCC1,/,/,/,/,/,2,105,135*[activator],140*[activator],129*[activator],384*[activator],
CCOC(=O)c1cccc(-n2c(-c3ccc(OC)cc3)nc3nc4ccccc4nc32)c1,98,179*[activator],108,2,101,0,96,103,100,101,90,RGS4-Gao HTS=108*
N#CC(C(=O)OC1CCCCC1)c1nc2ccccc2nc1N1CCOCC1 (stereo not drawn),96,171*[activator],119,/,106,/,/,/,/,/,/,RGS4-Gao HTS=119*
CC(/C=N/n1c(-c2ccc(C)cc2)n[nH]c1=S)=C\c1ccco1,99,105,96,13,105,/,/,/,/,/,/,
Cc1cc(=O)oc2cc(Oc3ccc([N+](=O)[O-])cc3[N+](=O)[O-])ccc12,75,91,93,14,25*,1,104,103,109,103,123,RGS4-Gao HTS=93*
CCO[C@@H]1OC(C(=O)NC2CC2)=C[C@H](C2CC2)[C@H]1CCCO,97,?,99,18,102,/,/,/,/,/,/,
NCCNC[C@@H]1COC2(CCCCCCCCCCC2)O1,104,?,102,13,100,/,/,/,/,/,/,
CCCCC(=O)Nc1cccc(NC(=O)c2cccnc2Cl)c1,101,?,103,11,105,/,/,/,/,/,/,
SMILES,RGS8-Gao reg,RGS7-Gao,RGS4-Gao reg,Calb biofilm kill,RGS16-Gao HTS,Biotin-avidin,RGS8-Gao confirm,RGS7-Gao single,RGS16-Gao conf,RGS4-Gao confirm,RGS19-Gao single,others
C=CCn1c(Cc2ccccc2)n[nH]c1=S,66,93,96,-3,9.3*,-1,103,107,101,106,112,RGS4-Gao HTS=96*
COc1ccc([N+](=O)[O-])cc1NC(=O)/C=C/C(=O)O,66,92,91,11,13*,i,103,101,107,102,118,RGS4-Gao HTS=91*
CCOC(=O)c1cccc(-n2c(C)nc3ccccc3c2=O)c1,91,100,96,/,73,/,/,/,/,/,/,
CCCC[n+]1ccn(-c2nc3ccccc3nc2[N-]S(=O)(=O)c2ccccc2)c1,101,/,134,/,172,0,101,99,102,99,93,
Cc1cc(=O)c2cc3nc(-c4cccnc4)oc3c(Br)c2o1,97,?,96,9,96,/,/,/,/,/,/,
COC(=O)c1ccccc1NC(=S)N(Cc1ccc2c(c1)OCO2)Cc1cc2ccc(C)cc2[nH]c1=O,105,103,105,8,107,/,/,/,/,/,/,
COc1ccc(Cn2c(CCC(=O)Nc3ccc(C)cc3)nc3cccnc32)cc1,101,111,156*[activator],/,154,0,102,99,95,97,69,
Cc1ccccc1-n1c(-c2ccncc2)n[nH]c1=S,64,88,91,4,18*,0,106,111,107,110,101,RGS4-Gao HTS=91*
CC(C)N1CCC(=NNC(=O)c2ccc(Br)o2)CC1,98,97,97,/,92,/,/,/,/,/,/,
O=C(CN1C(=O)COc2ccccc21)N(CCCN1CCOCC1)CC1CC=CCC1 (stereo not drawn),/,/,/,/,/,-3,103,100,103,101,88,
Cc1cc(C)nc(N2CCCC(C(=O)NNC(=O)c3ccncc3)C2)n1 (stereo not drawn),98,?,101,6,106,/,/,/,/,/,/,
